In ChEMBL document CHEMBL1135632, “Synthesis and investigation of conformationally restricted analogues of lavendustin A as cytotoxic inhibitors of tubulin polymerization” (J Med Chem, 2002):

Assays:
Homo sapiens [1] = species on record: Homo sapiens; assay: Cytotoxicity against renal SN12C; format: functional
How it was run: (§1)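 NCI human cancer cell line screen. Compounds were tested from 10^-4 to 10^-8 M, and GI50 was taken as the concentration giving 50% growth inhibition. Agents whose mean graph midpoint across about 55 lines was 10 μM or less on the first determination were assayed a second time, with standard deviations calculated. Agents above 10 μM were not evaluated further.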

Homo sapiens [2] = species on record: Homo sapiens; assay: Cytotoxicity against lung HOP-62; format: functional; how it was run: as §1
Homo sapiens [3] = species on record: Homo sapiens; assay: Cytotoxicity against prostate DU-145; format: functional; details: DU-145, Prostate gland; how it was run: as §1
Homo sapiens [4] = species on record: Homo sapiens; assay: Cytotoxicity against ovarian OVCAR-3; format: functional; how it was run: as §1
[5] = (§2) Cytotoxicity against leukemia CCRF-CEM; format: functional; details: Homo sapiens; how it was run: as §1
Homo sapiens [6] = species on record: Homo sapiens; assay: Cytotoxicity against CNS SF-539; format: functional; details: CNSSF-539; how it was run: as §1
Homo sapiens [7] = species on record: Homo sapiens; assay: Cytotoxicity against colon HCT116; format: functional; details: HCT-116; how it was run: as §1
Homo sapiens [8] = species on record: Homo sapiens; assay: Cytotoxicity against melanoma UACC-62; format: functional; how it was run: as §1
Homo sapiens [9] = species on record: Homo sapiens; assay: Cytotoxicity against breast MDA-MB-435; format: functional; how it was run: as §1
Tubulin = Tubulin (Bos taurus, UniProt Q6B856+Q862L2+Q862F3); assay: Inhibition of tubulin polymerization at concentration 10 uM; format: functional
[10] = as §2; format: cell-based; details: human, CCRF-CEM leukemia cells
Tubulin (Bos taurus) = assay: Inhibition of tubulin polymerization at concentration 10 uM

Row | Structure (SMILES) | IC50 (Tubulin) [µM] | IC50 (Tubulin (Bos taurus)) [µM] | GI50 (Homo sapiens [1]) [µM] | GI50 (Homo sapiens [2]) [µM] | GI50 (Homo sapiens [3]) [µM] | GI50 (Homo sapiens [4]) [µM] | GI50 [5] [µM] | GI50 (Homo sapiens [6]) [µM] | GI50 (Homo sapiens [7]) [µM] | GI50 (Homo sapiens [8]) [µM] | GI50 (Homo sapiens [9]) [µM] | GI50 [10] [µM]
1 | O=C(NCCc1ccccc1)c1cc(NCc2cc(O)ccc2O)ccc1O | 3.6 | – | 18 | 20 | 16 | 7.7 | 2.7 | 17 | 18 | 14 | 19 | –
2 | CCCCCCn1c(=O)oc2ccc(NCc3cc(O)ccc3O)cc2c1=O | 6 | – | 4.2 | 14.8 | 13.8 | 1.7 | 0.27 | 2.4 | 3.2 | 3.2 | 3.9 | –
3 | Oc1ccc(O)c(CNc2ccc(O)c(/C=C/CCc3ccccc3)c2)c1 | 7.2 | – | 21.4 | 35.4 | 18.7 | 20.4 | 1.1 | 16.3 | 30.4 | 18 | 5.7 | –
4 | CCCCCCNC(=O)c1cc(NCc2cc(O)ccc2O)ccc1O | 3.6 | – | 6.1 | 19 | 15 | 4 | 0.56 | 2.3 | 17 | 12 | 15 | –
5 | Oc1ccc(O)c(CNc2ccc(O)c(/C=C\CCc3ccccc3)c2)c1 | 3.7 | – | 17.8 | 20.5 | 34 | 21.9 | 0.7 | 11.6 | 19.3 | 15.9 | 17.1 | –
6 | O=c1oc2ccc(NCc3cc(O)ccc3O)cc2c(=O)n1CCc1ccccc1 | 8.3 | – | 9.6 | 21.4 | 15.3 | 3.6 | – | 8.9 | 4.6 | 6 | 5.6 | 1.3
7 | O=C(NCCc1ccc(F)cc1)c1cc(NCc2cc(O)ccc2O)ccc1O | 4 | – | 0.58 | 0.28 | 0.27 | 0.15 | 0.22 | 0.32 | 0.33 | 0.41 | 0.047 | –
8 | O=c1oc2ccc(NCc3cc(O)ccc3O)cc2c(=O)n1CCc1ccc(F)cc1 | 6.8 | – | 6.6 | 17.2 | 17.7 | 2.8 | 0.78 | 5.1 | 4.2 | 7 | 4.9 | –

Further lines, with some results ahead:

Row | IC50 (Tubulin) [µM] | IC50 (Tubulin (Bos taurus)) [µM] | Structure (SMILES) | GI50 (Homo sapiens [1]) [µM] | GI50 (Homo sapiens [2]) [µM] | GI50 (Homo sapiens [3]) [µM] | GI50 (Homo sapiens [4]) [µM] | GI50 [5] [µM] | GI50 (Homo sapiens [6]) [µM] | GI50 (Homo sapiens [7]) [µM] | GI50 (Homo sapiens [8]) [µM] | GI50 (Homo sapiens [9]) [µM] | GI50 [10] [µM]
9 | 5.9 | – | O=C1c2c(O)ccc(NCc3cc(O)ccc3O)c2CN1CCc1ccc(F)cc1 | 16 | 19.6 | 24.6 | 8.8 | 1.8 | 14.4 | 18.7 | 13.3 | 15.6 | –
10 | 7.4 | – | O=C1c2c(O)ccc(NCc3cc(O)ccc3O)c2CN1CCc1ccccc1 | 12.9 | 26.8 | 14.5 | 6.2 | 2.3 | 23.1 | 19.9 | 10.1 | 14.8 | –
11 | 5.9 | – | COc1ccc(NCc2cc(O)ccc2O)c2c1C(=O)N(CCc1ccc(F)cc1)C2 | 20.4 | 31.4 | 16.1 | 8.4 | 3.4 | 14.4 | 20.4 | 19.1 | 14 | –
12 | – | 9.5 | COc1ccc(NCc2cc(O)ccc2O)c2c1C(=O)N(CCc1ccccc1)C2 | – | – | – | – | – | – | – | – | – | –
